Measured values published in ChEMBL document CHEMBL1255479, “Preclinical characterization of the antiviral activity of SCH 900518 (narlaprevir), a novel mechanism-based inhibitor of hepatitis C virus NS3 protease” (Antimicrob Agents Chemother, 2010).
Activity calls are given as the source filed them. The rule behind the calls is not given here.

What was measured:
Hepatitis C virus [1] = experiment: Antiviral activity against Hepatitis C virus genotype 1b assessed as log reduction in RNA level at 1.2 times EC90 after 14 days by RT-PCR method; type: functional, organism-based; conditions: Hepacivirus hominis
Procedure, shortened: (§1)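 Replicon cells kept on compound for up to 14 days, refreshed every 2–3 days and split at confluence. Replicon RNA by TaqMan: dCT = NS5B CT − GAPDH CT; ddCT = treated dCT − vehicle-control dCT; log RNA reduction = log(1/2^ddCT), with day 0 set to 0. Curve fit to one-phase exponential decay.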

[2] = Inhibition of Hepatitis C virus genotype 2a NS3 protease; parameters: species or system Hepatitis C virus subtype 2a
Procedure, shortened: (§2)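 Recombinant single-chain NS3-NS4A protease (genotypes 1a, 1b, 2a, 3a). Continuous spectrophotometric assay: enzyme added to an equal volume of buffer containing the chromogenic substrate acetyl-DTEDVVP(norvaline)-O-4-phenylazophenol. Absorbance was followed for 60 min at several inhibitor levels. Progress curves were fit to a modified Morrison equation. Overall K*i was derived from vs/vo versus [I], corrected using substrate concentration and Km.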

Hepatitis C virus [3] = experiment: Resistance index, ratio of EC90 for Hepatitis C virus genotype 1b expressing NS3 protease A156S mutant to EC90 for wild type Hepatitis C virus genotype 1b after 3 days by RT-PCR method; type: functional, Hepacivirus hominis
Procedure, shortened: (§3)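 Replicons carrying mutant or wild-type NS3 protease treated 3 days; replicon RNA by real-time PCR against GAPDH. EC50 = concentration raising CT by 1 over projected baseline; EC90 = increase of 3.2. Index = mutant/wild-type fold increase, means of two or more experiments unless stated (some single experiment).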

Hepatitis C virus [4] = experiment: Ratio of Ki for boceprevir-resistant Hepatitis C virus genotype 1b NS3 protease V36M and R155K double-mutant to Ki for Hepatitis C virus genotype 1b NS3 protease; parameters: species or system Hepatitis C virus subtype 1b
Procedure, shortened: (§4)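 Recombinant single-chain NS3-NS4A protease (wild type or mutant) in a continuous spectrophotometric assay with chromogenic substrate acetyl-DTEDVVP(norvaline)-O-4-phenylazophenol. Absorbance followed over 60 min at several inhibitor concentrations. Progress curves fit to a modified Morrison equation; K*i derived using substrate concentration and Km. Values are mutant/wild-type fold increase, means of two or more experiments unless noted.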

Hepatitis C virus [5] = experiment: Resistance index, ratio of EC50 for boceprevir-resistant Hepatitis C virus genotype 1b expressing NS3 protease R155K mutant to EC50 for wild type Hepatitis C virus genotype 1b after 3 days by RT-PCR method; type: functional, Hepacivirus hominis; procedure, shortened: as §3
Hepatitis C virus [6] = experiment: Ratio of Ki for boceprevir-resistant Hepatitis C virus genotype 1b NS3 protease A156T mutant to Ki for Hepatitis C virus genotype 1b NS3 protease; parameters: species or system Hepatitis C virus subtype 1b; procedure, shortened: as §4
Hepatitis C virus [7] = experiment: Ratio of Ki for boceprevir-resistant Hepatitis C virus genotype 1b NS3 protease T54A mutant to Ki for Hepatitis C virus genotype 1b NS3 protease; parameters: species or system Hepatitis C virus subtype 1b; procedure, shortened: as §4
Hepatitis C virus [8] = experiment: Resistance index, ratio of EC50 for boceprevir-resistant Hepatitis C virus genotype 1b expressing NS3 protease V36M mutant to EC50 for wild type Hepatitis C virus genotype 1b after 3 days by RT-PCR method; type: functional, Hepacivirus hominis; procedure, shortened: as §3
Hepatitis C virus [9] = experiment: Inhibition of Hepatitis C virus genotype 1b NS3 protease; parameters: species or system Hepatitis C virus subtype 1b; procedure, shortened: as §2
Hepatitis C virus [10] = experiment: Resistance index, ratio of EC50 for boceprevir-resistant Hepatitis C virus genotype 1b expressing NS3 protease D168V mutant to EC50 for wild type Hepatitis C virus genotype 1b after 3 days by RT-PCR method; type: functional, Hepacivirus hominis; procedure, shortened: as §3
Hepatitis C virus [11] = experiment: Ratio of Ki for boceprevir-resistant Hepatitis C virus genotype 1b NS3 protease T54S mutant to Ki for Hepatitis C virus genotype 1b NS3 protease; parameters: species or system Hepatitis C virus subtype 1b; procedure, shortened: as §4
Hepatitis C virus [12] = experiment: Resistance index, ratio of EC90 for Hepatitis C virus genotype 1b expressing NS3 protease T54A/S mutant to EC90 for wild type Hepatitis C virus genotype 1b after 3 days by RT-PCR method; type: functional, Hepacivirus hominis; procedure, shortened: as §3
Hepatitis C virus [13] = experiment: Ratio of Ki for boceprevir-resistant Hepatitis C virus genotype 1b NS3 protease T54S and R155K double-mutant to Ki for Hepatitis C virus genotype 1b NS3 protease; parameters: species or system Hepatitis C virus subtype 1b; procedure, shortened: as §4
Hepatitis C virus [14] = experiment: Ratio of Ki for boceprevir-resistant Hepatitis C virus genotype 1b NS3 protease V36M mutant to Ki for Hepatitis C virus genotype 1b NS3 protease; parameters: species or system Hepatitis C virus subtype 1b; procedure, shortened: as §4
Hepatitis C virus [15] = experiment: Resistance index, ratio of EC50 for boceprevir-resistant Hepatitis C virus genotype 1b expressing NS3 protease A156S mutant to EC50 for wild type Hepatitis C virus genotype 1b after 3 days by RT-PCR method; type: functional, Hepacivirus hominis; procedure, shortened: as §3
Hepatitis C virus [16] = experiment: Ratio of Ki for boceprevir-resistant Hepatitis C virus genotype 1b NS3 protease A156S mutant to Ki for Hepatitis C virus genotype 1b NS3 protease; parameters: species or system Hepatitis C virus subtype 1b; procedure, shortened: as §4
Hepatitis C virus [17] = experiment: Resistance index, ratio of EC90 for Hepatitis C virus genotype 1b expressing NS3 protease A156T/V mutant to EC90 for wild type Hepatitis C virus genotype 1b after 3 days by RT-PCR method; type: functional, Hepacivirus hominis; procedure, shortened: as §3
[18] = Inhibition of Hepatitis C virus genotype 3a NS3 protease; parameters: species or system Hepatitis C virus subtype 3a; procedure, shortened: as §2
[19] = Cytotoxicity against human HuH7 cells by MTS assay; type: cell-based, Huh-7
Hepatitis C virus [20] = experiment: Antiviral activity against Hepatitis C virus genotype 1b assessed as log reduction in RNA level at 5 times EC90 after 14 days by RT-PCR method; type: functional, organism-based; conditions: Hepacivirus hominis; procedure, shortened: as §1
Hepatitis C virus [21] = experiment: Resistance index, ratio of EC50 for boceprevir-resistant Hepatitis C virus genotype 1b expressing NS3 protease V170A mutant to EC50 for wild type Hepatitis C virus genotype 1b after 3 days by RT-PCR method; type: functional, Hepacivirus hominis; procedure, shortened: as §3
Hepatitis C virus [22] = experiment: Ratio of Ki for boceprevir-resistant Hepatitis C virus genotype 1b NS3 protease V36A mutant to Ki for Hepatitis C virus genotype 1b NS3 protease; parameters: species or system Hepatitis C virus subtype 1b; procedure, shortened: as §4
Hepatitis C virus [23] = experiment: Ratio of Ki for boceprevir-resistant Hepatitis C virus genotype 1b NS3 protease V170A mutant to Ki for Hepatitis C virus genotype 1b NS3 protease; parameters: species or system Hepatitis C virus subtype 1b; procedure, shortened: as §4
[24] = Inhibition of Hepatitis C virus genotype 1a NS3 protease; parameters: species or system Hepatitis C virus subtype 1a; procedure, shortened: as §2
Hepatitis C virus [25] = experiment: Resistance index, ratio of EC50 for boceprevir-resistant Hepatitis C virus genotype 1b expressing NS3 protease T54A mutant to EC50 for wild type Hepatitis C virus genotype 1b after 3 days by RT-PCR method; type: functional, Hepacivirus hominis; procedure, shortened: as §3
Hepatitis C virus [26] = experiment: Antiviral activity against Hepatitis C virus genotype 1b assessed as decrease in RNA level after 3 days by RT-PCR method; type: functional, Hepacivirus hominis; conditions: 72 h
Procedure, shortened: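 Genotype 1b replicon cells seeded on collagen I-coated plates; compound added 24 h post-seeding and incubated 3 days. Cells lysed; replicon RNA by real-time PCR (TaqMan) with GAPDH RNA as endogenous control. EC50 = concentration giving a CT increase of 1 over projected baseline CT; EC90 = increase of 3.2. Triplicate measurements.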

Hepatitis C virus [27] = experiment: Resistance index, ratio of EC50 for boceprevir-resistant Hepatitis C virus genotype 1b expressing NS3 protease A156T mutant to EC50 for wild type Hepatitis C virus genotype 1b after 3 days by RT-PCR method; type: functional, Hepacivirus hominis; procedure, shortened: as §3
Hepatitis C virus [28] = experiment: Resistance index, ratio of EC50 for boceprevir-resistant Hepatitis C virus genotype 1b expressing NS3 protease V36M and R155K mutant to EC50 for wild type Hepatitis C virus genotype 1b after 3 days by RT-PCR method; type: functional, Hepacivirus hominis; procedure, shortened: as §3
Hepatitis C virus [29] = experiment: Ratio of Ki for boceprevir-resistant Hepatitis C virus genotype 1b NS3 protease R155K mutant to Ki for Hepatitis C virus genotype 1b NS3 protease; parameters: species or system Hepatitis C virus subtype 1b; procedure, shortened: as §4
Hepatitis C virus [30] = experiment: Resistance index, ratio of EC90 for Hepatitis C virus genotype 1b expressing NS3 protease T54A and A156T mutant to EC90 for wild type Hepatitis C virus genotype 1b after 3 days by RT-PCR method; type: functional, Hepacivirus hominis; procedure, shortened: as §3
Hepatitis C virus [31] = experiment: Ratio of Ki for boceprevir-resistant Hepatitis C virus genotype 1b NS3 protease D168V mutant to Ki for Hepatitis C virus genotype 1b NS3 protease; parameters: species or system Hepatitis C virus subtype 1b; procedure, shortened: as §4
Hepatitis C virus [32] = experiment: Ratio of Ki for boceprevir-resistant Hepatitis C virus genotype 1b NS3 protease F43C mutant to Ki for Hepatitis C virus genotype 1b NS3 protease; parameters: species or system Hepatitis C virus subtype 1b; procedure, shortened: as §4

CCCC[C@H](NC(=O)[C@@H]1[C@@H]2[C@H](CN1C(=O)[C@@H](NC(=O)NC1(CS(=O)(=O)C(C)(C)C)CCCCC1)C(C)(C)C)C2(C)C)C(=O)C(=O)NC1CC1 [NARLAPREVIR]
Activity (Hepatitis C virus [1]): Active
Ki [2]: 3 nM
Ratio (Hepatitis C virus [3]): 30
Ratio Ki (Hepatitis C virus [4]): 160
Ratio EC50 (Hepatitis C virus [5]): 15
Ratio Ki (Hepatitis C virus [6]): 3000
Ratio Ki (Hepatitis C virus [7]): 8
Ratio EC50 (Hepatitis C virus [8]): 8
Ki (Hepatitis C virus [9]): 7 nM
Ratio EC50 (Hepatitis C virus [10]): 1
Ratio Ki (Hepatitis C virus [11]): 3
Ratio (Hepatitis C virus [12]): 10
Ratio Ki (Hepatitis C virus [13]): 58
Ratio Ki (Hepatitis C virus [14]): 3
Ratio EC50 (Hepatitis C virus [15]): 70
Ratio Ki (Hepatitis C virus [16]): 100
Ratio (Hepatitis C virus [17]): 500
Ki [18]: 7 nM
CC50 [19]: > 25000 nM
Activity (Hepatitis C virus [20]): Active
Ratio EC50 (Hepatitis C virus [21]): 10
Ratio Ki (Hepatitis C virus [22]): 5
Ratio Ki (Hepatitis C virus [23]): 6
Ki [24]: 0.7 nM
Ratio EC50 (Hepatitis C virus [25]): 11
EC90 (Hepatitis C virus [26]): 40 nM
Ratio EC50 (Hepatitis C virus [27]): > 1000
Ratio EC50 (Hepatitis C virus [28]): 130
Ratio Ki (Hepatitis C virus [29]): 8
Ratio (Hepatitis C virus [30]): >600
Ratio Ki (Hepatitis C virus [31]): 1
Ratio Ki (Hepatitis C virus [32]): 8
